Read-outs that look alike come from different tables or passages of the source.
How the values were obtained:
[1] = molecular target: Gβ1His6γ2C68S (Homo sapiens, UniProt P62873); test: Non-covalent nano ESI QToF mass spectrometry of Gβγ-gallein complexes; format: binding; conditions: collision energies that maintain some non-covalent Gβ-Gγ interactions
Outline: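 Test compound (100 µM) mixed with 5 µM Gβ1His6γ2C68S in 20 mM ammonium acetate, pH 7.0, for 30 min at room temperature. Intact non-covalent complexes were analysed by nano-ESI QToF MS under mild ionisation at low and high collision cell voltage. The C68S mutation blocks Gγ2 lipidation, so no detergent was used.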

[2] = molecular target: T1, Gβ1γ2 (Homo sapiens, UniProt P62873); test: [3H]-gallein binding to Gβγ, spin desalting column separation; conditions: 100 μM gallein or greater; 1 μM Gβγ
[3] = molecular target: T1, Gβ1γ2; test: Surface plasmon resonance direct binding to immobilized biotinylated Gβ1γ2
[4] = molecular target: Gβγ (Homo sapiens, UniProt P62873); test: SPR direct binding to Gβγ with surface regeneration protocol; conditions: for Kd: Kd (μM), surface regeneration protocol, average of N experiments; for koff: read-out: koff (×10^−4s^−1)
Outline: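 Gβ1γ2, biotinylated at the Gβ N-terminus, was captured on neutravidin amine-coupled to the sensor (2000–10000 µRIU), then blocked with 1 mM biotin. The run used 50 mM HEPES pH 7.6, 1 mM EDTA, 100 mM NaCl, 0.1% C12E10, 1 mM DTT and 1.2% DMSO at 25°C. Dilutions were injected 7 min at 50 µL/min with 10 min dissociation. Regeneration was 3×30 s MgCl2/urea/guanidine-HCl. Data were reference/blank/DMSO-corrected, fitted by a regeneration kinetic model and averaged.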

[5] = Kd (μM), kinetic titration, average of N experiments

maximum binding stoichiometry [2] | Kd [3, 5] | concentration above which non-specific/multiple binding sites were observed ([3]; kinetic titration) | koff slower than that of M201 ([3]; kinetic titration) | koff ([3]; read-out: koff (×10^−4s^−1)) | kon ([3]; read-out: kon (M^−1s^−1)) | kon [4] | Kd [4] | koff [4] | kon ([4]; read-out: kon (M^−1s^−1)) | SPR response associated with binding to Gβγ ([3]; control peptide, data not shown) | Molecule | reversal of binding at higher collision energy [1] | Kd ([3]; Kd (M), Equilibrium titration) | Kd ([3]; Kd (M), Kinetic titration) | Kd ([3]; average Kd) | Ka (association constant) ([3]; equilibrium analysis, Rmax(obs) fit to 1:1 Langmuir isotherm, single data set) | koff ([3]; read-out: koff (s^−1), Kinetic titration) | kon ([3]; read-out: kon (M^−1s^−1), Kinetic titration)
1.6 moles of gallein to 1 mole of Gβγ | 0.407 ± 0.24 µM | above 30 μM | 10 fold | 0.00035 ± 4.5e-05 s⁻¹ | 870 ± 112 M⁻¹ s⁻¹ | 981 M⁻¹ s⁻¹ | 0.35 ± 0.03 µM | 0.00032 ± 2.7e-05 s⁻¹ | 926 ± 55 M⁻¹ s⁻¹ |  | O=C1OC2(c3ccccc31)c1ccc(O)c(O)c1Oc1c2ccc(O)c1O [Gallein, 3′, 4′, 5′, 6′-tetrahydroxyspiro[2-benzofuran-3, 9′-xanthene]-1-one] | fully reversed |  |  |  |  |  | 
 | 2 ± 0.3 µM | > 20 µM | 10 fold | 0.00086 ± 0.00024 s⁻¹ | 390 ± 93 M⁻¹ s⁻¹ |  | 2.7 ± 0.45 µM | 0.00082 ± 0.00051 s⁻¹ | 267 ± 137 M⁻¹ s⁻¹ |  | Nc1cccc(Nc2cc(S(=O)(=O)O)c(N)c3c2C(=O)c2ccccc2C3=O)c1 [compound 372, 1-amino-4-(3-aminoanilino)-9,10-dioxoanthracene-2-sulfonic acid] |  |  |  |  |  |  | 
 |  |  |  |  |  |  |  |  |  | did not elicit a response | SIGK(L9A): Control peptide, non-binding in the ELISA experiments (SIGKAFKIAGYPDYD) [reference compound] |  |  |  |  |  |  | 

Molecule | maximum binding stoichiometry [2] | Kd [3, 5] | concentration above which non-specific/multiple binding sites were observed ([3]; kinetic titration) | koff slower than that of M201 ([3]; kinetic titration) | koff ([3]; read-out: koff (×10^−4s^−1)) | kon ([3]; read-out: kon (M^−1s^−1)) | kon [4] | Kd [4] | koff [4] | kon ([4]; read-out: kon (M^−1s^−1)) | SPR response associated with binding to Gβγ ([3]; control peptide, data not shown) | reversal of binding at higher collision energy [1] | Kd ([3]; Kd (M), Equilibrium titration) | Kd ([3]; Kd (M), Kinetic titration) | Kd ([3]; average Kd) | Ka (association constant) ([3]; equilibrium analysis, Rmax(obs) fit to 1:1 Langmuir isotherm, single data set) | koff ([3]; read-out: koff (s^−1), Kinetic titration) | kon ([3]; read-out: kon (M^−1s^−1), Kinetic titration)
O=C(O)C1CCCCC1c1c2ccc(=O)c(O)c-2oc2c(O)c(O)ccc12 (stereo not shown) [M119, 2-(3,4,5-trihydroxy-6-oxoxanthen-9-yl)cyclohexane-1-carboxylic acid] |  |  |  |  | 0.0002 ± 8e-05 s⁻¹ | 830 ± 200 M⁻¹ s⁻¹ |  |  |  |  |  |  | 0.46 µM | 0.12 µM | 0.276 ± 0.07 µM | 2.16e+06 M⁻¹ | 0.00012 s⁻¹ | 1027 ± 8 M⁻¹ s⁻¹

Source: publication PMC3140432 (Biochimica et biophysica acta, 2011)
